Data: ChEMBL document CHEMBL4145545, “Synthesis and structure-activity relationships of asymmetric dimeric β-carboline derivatives as potential antitumor agents” (Eur J Med Chem, 2018)
Calls of active or inactive are those of the source. The rule behind the calls is not given here.

Experiments:
A-375 = test: Cytotoxicity against human A375 cells assessed as cell growth inhibition after 24 hrs by MTT assay; assay type: functional, cell-based; settings: A-375, 24 h
Method in brief: (§1)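 Cell lines grown to log phase in RPMI-1640 with 10% FBS, penicillin and streptomycin. About 10^5 cells/mL were plated and pre-incubated 24 h at 37 °C in 5% CO2. Compounds were given in DMSO, final ≤2% (v/v). MTT read-out was OD at 490 nm. Triplicate wells per concentration, each assay run ≥3 times. IC50 is 50% OD reduction versus untreated cells, calculated by the Logit method. Cisplatin was the reference.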

SK-OV-3 = test: Cytotoxicity against human SKOV3 cells assessed as cell growth inhibition after 24 hrs by MTT assay; assay type: functional, cell-based; settings: SK-OV-3, 24 h; method in brief: as §1
769-P = test: Cytotoxicity against human 769-P cells assessed as cell growth inhibition after 24 hrs by MTT assay; assay type: functional, cell-based; method in brief: as §1
MCF7 = test: Cytotoxicity against human MCF7 cells assessed as cell growth inhibition after 24 hrs by MTT assay; assay type: functional, cell-based; settings: MCF7, 24 h; method in brief: as §1
[1] = Cytotoxicity against human BGC cells assessed as cell growth inhibition after 24 hrs by MTT assay; assay type: functional, cell-based; method in brief: as §1
[2] = system: Lewis lung carcinoma cell line; test: Cytotoxicity against mouse LLC cells assessed as cell growth inhibition after 24 hrs by MTT assay; assay type: functional, cell-based; method in brief: as §1
HT-29 = test: Cytotoxicity against human HT-29 cells assessed as cell growth inhibition after 24 hrs by MTT assay; assay type: functional, cell-based; settings: HT-29, 24 h; method in brief: as §1
HepG2 = test: Cytotoxicity against human HepG2 cells assessed as cell growth inhibition after 24 hrs by MTT assay; assay type: functional, cell-based; settings: HepG2, 24 h; method in brief: as §1
ECa-109 cell line = test: Cytotoxicity against human ECA109 cells assessed as cell growth inhibition after 24 hrs by MTT assay; assay type: functional, cell-based; settings: ECa-109, 24 h; method in brief: as §1
Mus musculus [3] = test: Neurotoxicity in Kunming mouse assessed as jumping behavior at 5 to 500 mg/kg, ip observed continuously for first 2 hrs, intermittently for next 24 hrs and occasionally thereafter for 14 days; assay type: toxicity, organism-based; settings: in vivo
Method in brief: (§2)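 SPF KM mice, 6-8 weeks, 19-22 g, fasted overnight with water available. Single i.p. dose, 5.0 to 500 mg kg-1 in 0.5% CMC-Na, 10 mice per group (5 male, 5 female). Observed for behaviour, neurotoxic signs and deaths, then killed on day 14 and heart, liver and kidneys inspected macroscopically. LD50 derived graphically.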

Mus musculus [4] = test: Hepatotoxicity in Kunming mouse at 5 to 500 mg/kg, ip after 14 days by macroscopic method; assay type: toxicity, organism-based; settings: in vivo, 336 h
Mus musculus [5] = test: Neurotoxicity in Kunming mouse assessed as supination at 5 to 500 mg/kg, ip observed continuously for first 2 hrs, intermittently for next 24 hrs and occasionally thereafter for 14 days; assay type: toxicity, organism-based; settings: in vivo; method in brief: as §2
Mus musculus [6] = test: Nephrotoxicity in Kunming mouse at 5 to 500 mg/kg, ip after 14 days by macroscopic method; assay type: toxicity, organism-based; settings: in vivo, 336 h
Mus musculus [7] = test: Neurotoxicity in Kunming mouse assessed as twitch at 5 to 500 mg/kg, ip observed continuously for first 2 hrs, intermittently for next 24 hrs and occasionally thereafter for 14 days; assay type: toxicity, organism-based; settings: in vivo; method in brief: as §2
[8] = Acute toxicity in ip dosed Kunming mouse observed continuously for first 2 hrs, intermittently for next 24 hrs and occasionally thereafter for 14 days; assay type: organism-based; settings: in vivo; method in brief: as §2
Mus musculus [9] = test: Cardiotoxicity in Kunming mouse at 5 to 500 mg/kg, ip after 14 days by macroscopic method; assay type: toxicity, organism-based; settings: in vivo, 336 h
Mus musculus [10] = test: Neurotoxicity in Kunming mouse assessed as tremble at 5 to 500 mg/kg, ip observed continuously for first 2 hrs, intermittently for next 24 hrs and occasionally thereafter for 14 days; assay type: toxicity, organism-based; settings: in vivo; method in brief: as §2
Sarcoma-180 [11] = test: Antitumor activity against mouse Sarcoma 180 cells implanted in mouse assessed as tumor growth inhibition at 10 mg/kg, ip administered once per day for 7 consecutive days starting from 24 hrs post tumor inoculation and measured on day 21 post tumor inoculation relative to control; assay type: functional; settings: Sarcoma-180, ip, read-out: TGI
Method in brief: (§3)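 Tumor cells were harvested from 7-day donor tumors, and 2×10^6 viable cells/mouse were injected s.c. in the armpit. Groups of 10 female mice received i.p. compound daily for 7 days, starting 24 h after inoculation. Controls were vehicle (negative) and CTX 30 mg/kg (positive). Body weight was recorded every 3 days. On day 21 tumors were excised and weighed, and inhibition was calculated as (C−T)/C×100 from mean tumor weights.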

Mus musculus [12] = test: Acute toxicity in ip dosed Kunming mouse assessed as death at higher dose up to 4 to 8 hrs; assay type: organism-based; settings: in vivo; method in brief: as §2
Chorioallantoic membrane = test: In vivo antiangiogenic activity in chicken embryo chorioallantoic membrane at 50 uM/disc after 48 hrs by microscopic method; assay type: functional, organism-based; settings: Gallus gallus
Sarcoma-180 [13] = test: Antitumor activity against mouse Sarcoma 180 cells implanted in mouse assessed as tumor growth inhibition at 30 mg/kg, ip administered once per day for 7 consecutive days starting from 24 hrs post tumor inoculation and measured on day 21 post tumor inoculation relative to control; assay type: functional; settings: Sarcoma-180, ip, read-out: TGI
Method in brief: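 Tumour cells passaged in mice for 7 days, then 2 × 10^6 viable cells given s.c. into the armpit of female mice, 10 per group. […] CTX at 30 mg kg-1 as reference, vehicle as negative control. Body weight recorded every 3 days. Tumours excised and weighed on day 21. Inhibition = (C − T)/C × 100, using mean tumour weights.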

[14] = system: Lewis lung carcinoma cell line; test: Antitumor activity against mouse LLC cells implanted in mouse assessed as tumor growth inhibition at 10 mg/kg, ip administered once per day for 7 consecutive days starting from 24 hrs post tumor inoculation and measured on day 21 post tumor inoculation relative to control; assay type: functional; settings: read-out: TGI; method in brief: as §3
[15] = system: Lewis lung carcinoma cell line; test: animal or person; settings: Mus musculus, ip, read-out: TGI

Row | Structure (SMILES) | IC50 (A-375) | IC50 (SK-OV-3) | IC50 (769-P) | IC50 (MCF7) | IC50 [1] | IC50 [2] | IC50 (HT-29) | IC50 (HepG2) | IC50 (ECa-109 cell line) | also measured
1 | COc1ccc(-c2nccc3c4ccccc4n(CCCCOc4ccc5c6ccnc(C)c6n(CCCc6ccccc6)c5c4)c23)cc1OC | 6.7 µM | 8.8 µM | 8.2 µM | 7.2 µM | 9.7 µM | 6.2 µM | 22.7 µM | 2.4 µM | 9.3 µM | 
2 | Cc1nccc2c3ccc(OCCCCn4c5ccccc5c5ccncc54)cc3n(CCCc3ccccc3)c12.Cl | 33.4 µM | 13.8 µM | 10.7 µM | 4.5 µM | 8.5 µM | 9.6 µM | 15.9 µM | 9.7 µM | 9.5 µM | Activity (Mus musculus [3]): Non-Toxic; Activity (Mus musculus [4]): Non-Toxic; Activity (Mus musculus [5]): Non-Toxic; Activity (Mus musculus [6]): Non-Toxic; Activity (Mus musculus [7]): Non-Toxic; LD50 at 14 days [8]: 50 mg/kg; Activity (Mus musculus [9]): Non-Toxic; Activity (Mus musculus [10]): Non-Toxic; inhibition in vivo at 10 mg/kg (Sarcoma-180 [11]): 33.5%; Activity (Mus musculus [12]): Toxic
3 | COc1ccc(/C=C\c2cc(OC)c(OC)c(OC)c2)cc1OP(=O)(O)O |  |  |  |  |  |  |  |  |  | Activity (Chorioallantoic membrane): Active
4 | COc1cc(-c2nccc3c4ccccc4n(CCCCOc4ccc5c6ccnc(C)c6n(CCCc6ccccc6)c5c4)c23)cc(OC)c1OC | 7.1 µM | 10.3 µM | 14.1 µM | 11.7 µM | 18.2 µM | 8.7 µM | 3.9 µM | 24.9 µM | 9.7 µM | 
5 | Cc1nccc2c3ccc(OCCCCCCn4c5ccccc5c5ccncc54)cc3n(CCCc3ccccc3)c12 | 37.1 µM | 76.4 µM | 13.1 µM | 8.5 µM | 11.2 µM | 28.2 µM | 16.2 µM | 12.1 µM | 12.6 µM | 
6 | Cc1nccc2c3ccccc3n(CCCCOc3ccc4c5ccnc(C)c5n(CCCc5ccccc5)c4c3)c12.Cl | 8.4 µM | 13.1 µM | 9.9 µM | 4 µM | 7.4 µM | 4.4 µM | 14.1 µM | 9.1 µM | 9.9 µM | Activity (Mus musculus [3]): Non-Toxic; Activity (Mus musculus [4]): Non-Toxic; inhibition in vivo at 30 mg/kg (Sarcoma-180 [13]): 36.7%; Activity (Mus musculus [5]): Non-Toxic; Activity (Mus musculus [6]): Non-Toxic; Activity (Mus musculus [7]): Non-Toxic; LD50 at 14 days [8]: 150 mg/kg; Activity (Mus musculus [9]): Non-Toxic; Activity (Mus musculus [10]): Non-Toxic; Activity (Mus musculus [12]): Toxic
7 | CCCCn1c2cc(OCCCCCCn3c4ccccc4c4ccncc43)ccc2c2ccnc(C)c21 | 78.3 µM | > 100 µM | > 100 µM | > 100 µM | > 100 µM | 46.1 µM | > 100 µM | 51.7 µM | > 100 µM | 
8 | CCCCn1c2cc(OCCCCCn3c4ccccc4c4ccnc(C)c43)ccc2c2ccnc(C)c21 | 50.8 µM | 14.3 µM | 11.6 µM | > 100 µM | > 100 µM | 12.4 µM | 10.1 µM | > 100 µM | > 100 µM | 
9 | CCn1c2cc(OCCCCCn3c4ccccc4c4ccnc(C)c43)ccc2c2ccnc(C)c21 | 31.5 µM | 30.8 µM | 70.6 µM | 56.3 µM | 35.4 µM | > 100 µM | 14.9 µM | 112 µM | 46.6 µM | 
10 | Cc1nccc2c3ccc(OCCCCn4c5ccccc5c5ccnc(-c6ccccc6Cl)c54)cc3n(CCCc3ccccc3)c12 | 3.9 µM | 22.9 µM | 21.9 µM | 5.9 µM | 12.4 µM | 10.1 µM | 20.2 µM | 14.4 µM | 18.4 µM | 
11 | Cc1nccc2c3ccc(OCCCCn4c5ccccc5c5ccnc(C(C)C)c54)cc3n(CCCc3ccccc3)c12 | 23.8 µM | 28.1 µM | 18.5 µM | 14.4 µM | 37.8 µM | 10.8 µM | 12.1 µM | 46.2 µM | 16.2 µM | 
12 | CCCCn1c2cc(OCCCCn3c4ccccc4c4ccncc43)ccc2c2ccnc(C)c21 | 72.4 µM | 17.3 µM | 22.9 µM | 28.8 µM | 41.5 µM | 38 µM | 21.8 µM | 29.5 µM | 21.8 µM | 
13 | Cc1nccc2c3ccc(OCCCCn4c5ccccc5c5ccnc(-c6cccnc6)c54)cc3n(CCCc3ccccc3)c12 | 18.9 µM | 22.9 µM | 7.2 µM | 29.8 µM | 4.2 µM | 9.4 µM | 11.2 µM | 10.7 µM | 12.9 µM | 
14 | CCCCn1c2cc(OCCCCn3c4ccccc4c4ccnc(C)c43)ccc2c2ccnc(C)c21.Cl | 14.1 µM | 21.7 µM | 15.3 µM | 11.2 µM | 33.6 µM | 13.3 µM | 16.4 µM | 15.7 µM | 12.2 µM | inhibition in vivo at 10 mg/kg [14]: 27.2%; Activity (Mus musculus [3]): Non-Toxic; Activity (Mus musculus [4]): Non-Toxic; Activity (Mus musculus [5]): Non-Toxic; Activity (Mus musculus [6]): Non-Toxic; Activity (Mus musculus [7]): Non-Toxic; LD50 at 14 days [8]: 50 mg/kg; Activity (Mus musculus [9]): Non-Toxic; Activity (Mus musculus [10]): Non-Toxic; inhibition in vivo at 10 mg/kg (Sarcoma-180 [11]): 53.3%; Activity (Mus musculus [12]): Toxic
15 | CCn1c2cc(OCCCCCCn3c4ccccc4c4ccnc(C)c43)ccc2c2ccnc(C)c21 | 74.6 µM | 11.2 µM | 75.2 µM | 75.2 µM | 44.7 µM | 51.1 µM | 36.2 µM | 74.6 µM | 61.4 µM | 
16 | CCn1c2cc(OCCCCCCn3c4ccccc4c4ccncc43)ccc2c2ccnc(C)c21 | 34.7 µM | > 100 µM | > 100 µM | 19 µM | 40.7 µM | 21.8 µM | 60.3 µM | > 100 µM | 17.4 µM | 
17 | Cc1nccc2c3ccccc3n(CCCCCCOc3ccc4c5ccnc(C)c5n(CCCc5ccccc5)c4c3)c12 | 15.8 µM | 19.4 µM | 16.1 µM | 11.7 µM | 12.5 µM | 14.1 µM | 28.1 µM | 14.1 µM | 15.1 µM | 
18 | CCCCn1c2cc(OCCCCCn3c4ccccc4c4ccncc43)ccc2c2ccnc(C)c21 | > 100 µM | 65.1 µM | 31.1 µM | 16.7 µM | > 100 µM | > 100 µM | 32.6 µM | 65.1 µM | > 100 µM | 
19 | O=P1(N(CCCl)CCCl)NCCCO1 (stereo unspecified) [CYCLOPHOSPHAMIDE ANHYDROUS] |  |  |  |  |  |  |  |  |  | inhibition in vivo at 30 mg/kg (Sarcoma-180 [13]): 82.5%; inhibition in vivo at 30 mg/kg [15]: 80.7%
20 | CCn1c2cc(OCCCCn3c4ccccc4c4ccncc43)ccc2c2ccnc(C)c21 | 30.7 µM | 19.8 µM | 27.4 µM | 19.4 µM | 41.5 µM | 16.5 µM | 37 µM | > 100 µM | 37 µM | 
